Columns and labels:
[1] = molecular target: T1, Phosphatidylinositol 4,5-bisphosphate 3-kinase catalytic subunit delta isoform (Homo sapiens, UniProt O00329); experiment: Inhibition of histidine-tagged recombinant human full length PI3Kdelta expressed in baculovirus preincubated for 15 mins followed by addition of cold ATP/gamma32P-ATP measured after 20 mins in presence of MgCl2
T1 sequence (O00329 whole entry): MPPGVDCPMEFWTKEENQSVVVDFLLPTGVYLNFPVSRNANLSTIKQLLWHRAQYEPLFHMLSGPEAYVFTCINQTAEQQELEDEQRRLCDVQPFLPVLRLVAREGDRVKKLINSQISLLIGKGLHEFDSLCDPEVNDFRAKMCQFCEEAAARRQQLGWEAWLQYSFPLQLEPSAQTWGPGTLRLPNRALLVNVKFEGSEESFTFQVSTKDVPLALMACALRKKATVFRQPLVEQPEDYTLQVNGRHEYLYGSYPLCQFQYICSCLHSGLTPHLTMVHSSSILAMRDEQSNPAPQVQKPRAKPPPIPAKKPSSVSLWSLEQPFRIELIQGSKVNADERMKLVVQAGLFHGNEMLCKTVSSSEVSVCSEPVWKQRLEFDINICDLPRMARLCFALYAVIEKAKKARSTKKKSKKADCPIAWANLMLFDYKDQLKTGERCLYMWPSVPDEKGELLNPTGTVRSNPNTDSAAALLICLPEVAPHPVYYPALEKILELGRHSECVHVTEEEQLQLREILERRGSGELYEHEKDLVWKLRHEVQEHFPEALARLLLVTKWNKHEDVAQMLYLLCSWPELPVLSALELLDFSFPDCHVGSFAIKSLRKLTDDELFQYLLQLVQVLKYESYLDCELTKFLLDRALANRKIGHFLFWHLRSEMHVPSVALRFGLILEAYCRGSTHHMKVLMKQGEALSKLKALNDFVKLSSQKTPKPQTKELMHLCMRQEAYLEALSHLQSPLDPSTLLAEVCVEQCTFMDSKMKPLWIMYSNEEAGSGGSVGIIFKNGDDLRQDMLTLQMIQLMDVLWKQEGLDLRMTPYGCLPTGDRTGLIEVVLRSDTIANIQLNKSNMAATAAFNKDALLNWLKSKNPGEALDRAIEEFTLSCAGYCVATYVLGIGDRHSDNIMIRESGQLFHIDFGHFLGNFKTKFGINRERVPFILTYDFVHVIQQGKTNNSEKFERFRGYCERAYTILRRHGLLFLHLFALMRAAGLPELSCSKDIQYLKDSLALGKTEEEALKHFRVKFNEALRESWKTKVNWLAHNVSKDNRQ
Outline: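 Final: 50 mM HEPES pH 7.5, 100 mM NaCl, 0.03% CHAPS, 10 mM MgCl2, 1 mM EGTA, 2 mM DTT, 80 µM PIP2 (PIP2:DOPS:DOPC), 500 ng/µL BSA, 2% DMSO, 10 µM ATP, 2.5 uCi γ32P-ATP. Nitrocellulose capture, phosphorimaging.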

[2] = molecular target: Phosphatidylinositol 3-kinase catalytic subunit type 3 (Homo sapiens, UniProt Q8NEB9); experiment: Inhibition of GST-tagged recombinant human full length VPS34 expressed in baculovirus preincubated for 15 mins followed by addition of cold ATP/gamma32P-ATP measured after 1 hr in presence of MnCl2
Outline: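 Radiometric membrane-capture assay, 10 nM purchased vps34, 15 min preincubation with inhibitor, then 1 h reaction. Final: 50 mM HEPES pH 7.5, 0.1% CHAPS, 2mM MnCl2, 1 mM EGTA, 2 mM DTT, 100 µM PI in PI:DOPS:DOPC, 500 ng/µL BSA, 2% DMSO, 10 µM ATP, 2.5 uCi γ32P-ATP; spots washed, phosphorimaged.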

[3] = Inhibition of N-terminal flag-tagged recombinant human full length PI4K3alpha expressed in baculovirus infected Sf21 insect cells preincubated for 15 mins followed by addition of cold ATP/gamma32P-ATP measured after 25 mins
Outline: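 Purchased PI4KIIIα at 1.2 nM; 15 min inhibitor preincubation, 25 min reaction in 20 mM Bis-Tris propane pH 7.5, 10 mM MgCl2, 0.075 mM Triton X-100, 0.5 mM EGTA, 1 mM DTT, 100 µM PI (PI:DOPS:DOPC), 500 ng/µL BSA, 2% DMSO, 10 µM ATP, 2 uCi γ32P-ATP. Radiolabel captured on nitrocellulose, phosphorimaged.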

[4] = molecular target: Phosphatidylinositol 4-kinase type 2-alpha (Homo sapiens) (UniProt Q9BTU6); experiment: Inhibition of flag-tagged recombinant PI4K2alpha (unknown origin) transfected in HEK293T cells upto 20 uM preincubated for 15 mins followed by addition of cold ATP/gamma32P-ATP measured after 25 mins; assay type: cell-based; settings: HEK-293T
Outline: (§1)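 Enzymes cloned from DNASU plasmids, FLAG-tagged, transfected into HEK293T and FLAG-immunoprecipitated, eluted with FLAG peptide. 15 min inhibitor preincubation, 25 min reaction in 20 mM Bis-Tris propane pH 7.5, 10 mM MgCl2, 0.075 mM Triton X-100, 0.5 mM EGTA, 1 mM DTT, 100 µM PI, 500 ng/µL BSA, 2% DMSO, 10 µM ATP, 2 uCi γ32P-ATP; phosphorimaging.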

[5] = molecular target: Phosphatidylinositol 4-kinase type 2-beta (Homo sapiens) (UniProt Q8TCG2); experiment: Inhibition of flag-tagged recombinant PI4K2beta (unknown origin) transfected in HEK293T cells upto 20 uM preincubated for 15 mins followed by addition of cold ATP/gamma32P-ATP measured after 25 mins; assay type: cell-based; settings: HEK-293T; outline: as §1
[6] = molecular target: Phosphatidylinositol 4,5-bisphosphate 3-kinase catalytic subunit beta isoform (Homo sapiens) (UniProt P42338); experiment: Inhibition of N-terminal histidine-tagged recombinant human full length PI3Kbeta expressed in baculovirus infected Sf9 insect cells upto 20 uM preincubated for 15 mins followed by addition of cold ATP/gamma32P-ATP measured after 15 mins
Outline: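 PI3Kβ 0.6 nM final; inhibitor preincubated 15 min, reaction 15 min. Final: 50 mM HEPES pH 7.5, 100 mM NaCl, 0.03% CHAPS, 10 mM MgCl2, 1 mM EGTA, 2 mM DTT, 80 µM PIP2 (PIP2:DOPS:DOPC), 500 ng/µL BSA, 2% DMSO, 10 µM ATP, 2 uCi γ32P-ATP; membrane capture, phosphorimaging.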

Chain of Phosphatidylinositol 4-kinase type 2-beta (Homo sapiens) (Q8TCG2 whole entry, canonical isoform): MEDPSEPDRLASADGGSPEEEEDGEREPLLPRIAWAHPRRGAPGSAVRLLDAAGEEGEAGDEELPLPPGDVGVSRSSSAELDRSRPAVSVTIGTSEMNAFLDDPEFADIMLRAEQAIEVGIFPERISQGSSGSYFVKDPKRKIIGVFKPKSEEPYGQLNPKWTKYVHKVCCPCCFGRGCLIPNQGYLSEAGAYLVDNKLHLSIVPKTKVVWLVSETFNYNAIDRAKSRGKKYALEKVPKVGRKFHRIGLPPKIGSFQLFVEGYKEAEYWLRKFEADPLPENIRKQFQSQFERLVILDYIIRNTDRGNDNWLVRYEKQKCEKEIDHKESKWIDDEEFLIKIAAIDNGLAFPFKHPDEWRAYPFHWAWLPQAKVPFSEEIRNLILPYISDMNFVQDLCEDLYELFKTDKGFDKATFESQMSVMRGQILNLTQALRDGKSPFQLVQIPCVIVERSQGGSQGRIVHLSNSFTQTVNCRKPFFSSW
Chain of Phosphatidylinositol 4-kinase type 2-alpha (Homo sapiens) (Q9BTU6 whole entry): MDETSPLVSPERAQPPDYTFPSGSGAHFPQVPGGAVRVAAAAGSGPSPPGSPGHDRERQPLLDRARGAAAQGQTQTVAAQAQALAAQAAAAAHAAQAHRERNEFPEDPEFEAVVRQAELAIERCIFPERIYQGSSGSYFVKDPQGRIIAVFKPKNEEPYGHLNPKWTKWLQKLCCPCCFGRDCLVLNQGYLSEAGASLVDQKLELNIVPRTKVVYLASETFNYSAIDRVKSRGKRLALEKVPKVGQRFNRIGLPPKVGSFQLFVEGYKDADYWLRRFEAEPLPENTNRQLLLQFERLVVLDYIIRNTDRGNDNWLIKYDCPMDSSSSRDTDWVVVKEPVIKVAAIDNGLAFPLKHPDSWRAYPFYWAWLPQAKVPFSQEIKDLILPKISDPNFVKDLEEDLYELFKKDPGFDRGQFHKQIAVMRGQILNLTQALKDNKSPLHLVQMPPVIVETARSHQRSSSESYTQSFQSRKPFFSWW
Chain of Phosphatidylinositol 3-kinase catalytic subunit type 3 (Q8NEB9 whole entry): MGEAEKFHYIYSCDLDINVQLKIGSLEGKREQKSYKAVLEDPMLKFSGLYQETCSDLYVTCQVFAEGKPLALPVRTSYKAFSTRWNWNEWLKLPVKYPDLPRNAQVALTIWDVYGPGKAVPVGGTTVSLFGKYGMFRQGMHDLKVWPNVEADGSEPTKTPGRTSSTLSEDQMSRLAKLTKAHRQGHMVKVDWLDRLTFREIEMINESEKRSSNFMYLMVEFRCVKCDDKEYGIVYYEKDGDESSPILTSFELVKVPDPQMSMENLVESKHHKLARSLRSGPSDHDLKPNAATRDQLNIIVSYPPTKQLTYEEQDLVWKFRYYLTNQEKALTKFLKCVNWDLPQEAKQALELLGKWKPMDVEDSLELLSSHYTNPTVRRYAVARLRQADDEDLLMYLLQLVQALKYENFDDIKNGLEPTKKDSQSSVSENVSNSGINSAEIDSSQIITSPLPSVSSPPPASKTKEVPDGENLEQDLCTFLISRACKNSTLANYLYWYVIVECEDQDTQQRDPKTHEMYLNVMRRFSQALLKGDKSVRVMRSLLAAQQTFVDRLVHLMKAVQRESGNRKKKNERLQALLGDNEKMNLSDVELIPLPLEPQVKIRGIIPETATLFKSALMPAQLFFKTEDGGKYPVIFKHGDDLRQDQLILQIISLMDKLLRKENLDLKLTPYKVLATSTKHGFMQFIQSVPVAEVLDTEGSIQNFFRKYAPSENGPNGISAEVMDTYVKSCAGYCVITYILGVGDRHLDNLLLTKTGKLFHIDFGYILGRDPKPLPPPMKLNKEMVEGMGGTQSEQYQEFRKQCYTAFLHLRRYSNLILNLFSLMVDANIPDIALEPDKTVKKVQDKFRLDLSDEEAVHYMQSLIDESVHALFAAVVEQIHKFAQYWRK
Chain of Phosphatidylinositol 4,5-bisphosphate 3-kinase catalytic subunit beta isoform (Homo sapiens) (P42338 whole entry, looked up, canonical isoform): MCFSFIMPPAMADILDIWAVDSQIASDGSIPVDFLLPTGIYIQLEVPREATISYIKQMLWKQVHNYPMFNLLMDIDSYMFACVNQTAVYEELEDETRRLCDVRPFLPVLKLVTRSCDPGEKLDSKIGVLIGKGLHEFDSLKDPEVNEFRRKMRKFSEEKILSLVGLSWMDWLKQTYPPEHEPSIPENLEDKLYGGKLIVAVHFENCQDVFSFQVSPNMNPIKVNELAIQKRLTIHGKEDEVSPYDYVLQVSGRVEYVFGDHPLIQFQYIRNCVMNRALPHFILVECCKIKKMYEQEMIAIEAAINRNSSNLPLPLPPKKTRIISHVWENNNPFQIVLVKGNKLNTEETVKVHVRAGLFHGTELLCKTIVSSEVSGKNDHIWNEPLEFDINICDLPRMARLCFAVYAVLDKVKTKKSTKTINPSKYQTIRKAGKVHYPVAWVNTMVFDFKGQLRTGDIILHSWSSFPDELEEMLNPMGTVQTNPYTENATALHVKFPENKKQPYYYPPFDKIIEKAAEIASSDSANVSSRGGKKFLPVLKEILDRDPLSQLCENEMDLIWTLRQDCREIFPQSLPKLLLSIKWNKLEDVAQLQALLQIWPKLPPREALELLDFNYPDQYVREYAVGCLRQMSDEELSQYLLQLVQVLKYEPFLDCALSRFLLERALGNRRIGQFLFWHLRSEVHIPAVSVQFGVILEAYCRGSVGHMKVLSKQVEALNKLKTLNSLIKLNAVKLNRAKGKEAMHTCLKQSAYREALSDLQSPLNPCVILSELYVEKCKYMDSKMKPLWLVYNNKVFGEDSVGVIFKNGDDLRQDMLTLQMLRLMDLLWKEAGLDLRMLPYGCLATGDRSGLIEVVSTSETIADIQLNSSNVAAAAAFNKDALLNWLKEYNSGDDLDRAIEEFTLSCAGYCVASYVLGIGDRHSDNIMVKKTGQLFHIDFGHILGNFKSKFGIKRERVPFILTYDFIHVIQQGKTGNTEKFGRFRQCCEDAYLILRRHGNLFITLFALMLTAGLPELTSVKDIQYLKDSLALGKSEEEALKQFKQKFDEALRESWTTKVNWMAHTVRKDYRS

| Compound | IC50 [1] | IC50 [2] | IC50 [3] | inhibition [4] | inhibition [5] | inhibition [6] |
| --- | --- | --- | --- | --- | --- | --- |
| COc1ccc(-c2sc(NC(=O)C3CCCC3)nc2C)cc1S(=O)(=O)Nc1ccc(O)cc1 | 0.152 µM | > 20 µM | 2.6 µM | < 50% | < 50% | < 50% |
| COc1ccc(-c2sc(NC(=O)C(C)(C)C)nc2C)cc1S(=O)(=O)Nc1ccc(O)cc1 | 0.72 µM | > 20 µM | 3 µM | < 20% | < 20% | < 20% |

Source: ChEMBL document CHEMBL3784974, “Design and Structural Characterization of Potent and Selective Inhibitors of Phosphatidylinositol 4 Kinase IIIβ” (J Med Chem, 2016)
